In brackets after ≈: the same amount, converted by molar mass.
Assays:
Mus musculus [1] = assay: Toxicity in female BDF1 mouse allografted with mouse L1210 cells assessed as animal survival at 100 mg/kg, ip administered daily for 9 days as Klucel suspension starting 24 hrs after tumor inoculation measured on fifth day; format: organism-based; design: dose 100 mg/kg, route intraperitoneal; settings: in vivo
Summary of the method: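 Female BDF1 mice bearing ip ascitic L1210 inoculum got nine daily ip doses in a Klucel suspension, starting 24 h after tumor inoculation. Toxicity was scored as toxicity-day survivors out of the group, recorded on the fifth day. Animal weight difference (T − C) was also tabulated.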

Mus musculus [2] = assay: Toxicity in female CDF1 mouse allografted with mouse P388 cells assessed as animal survival at 200 mg/kg, ip administered daily for 9 days as Klucel suspension starting 24 hrs after tumor inoculation; format: organism-based; design: dose 200 mg/kg, route intraperitoneal; settings: in vivo
Summary of the method: (§1)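 P-388 leukemia ascitic fluid inoculated ip. Compound given ip as a suspension in Klucel (hydroxypropylcellulose), once daily for nine doses beginning 24 h post-inoculation. Acute toxicity assessed as toxicity-day survivors per group. Survival was followed up to 30 days, with 30-day survival counted as "cure". Follows NCI screening protocols.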

L1210 [3] = assay: Antileukemic activity against mouse L1210 cells allografted in female BDF1 mouse assessed as change in body weight at 200 mg/kg, ip administered daily for 9 days as Klucel suspension starting 24 hrs after tumor inoculation; format: functional; settings: route intraperitoneal
Summary of the method: (§2)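 Ascitic fluid carrying L1210 cells was inoculated ip. Compound was given ip as a Klucel (hydroxypropylcellulose) suspension in nine daily doses, starting 24 h after inoculation. Body-weight difference (treated minus control) was recorded on day 5. Survival was scored as %T/C of mean survival time.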

[4] = Cytotoxicity against human 9KB cells treated as ethanol solution; format: functional; settings: read-out: ED50 (the source's name)
Summary of the method: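 Compound applied as an ethanol solution; activity read out as ED50 under the general screening protocol.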

Mus musculus [5] = assay: Toxicity in female BDF1 mouse allografted with mouse L1210 cells assessed as animal survival at 200 mg/kg, ip administered daily for 9 days as Klucel suspension starting 24 hrs after tumor inoculation measured on fifth day; format: organism-based; design: dose 200 mg/kg, route intraperitoneal; settings: in vivo
Summary of the method: (§3)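 L1210 leukemia passaged as ascitic fluid and inoculated ip. Test agent given ip as a Klucel (hydroxypropylcellulose) suspension, nine daily doses starting 24 h after tumor inoculation. Acute toxicity read as toxicity-day survivors per group (out of 6), recorded on day 5. Animal weight difference T − C was also recorded. Follows NCI screening protocols.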

Mus musculus [6] = assay: Toxicity in female CDF1 mouse allografted with mouse P388 cells assessed as animal survival at 100 mg/kg, ip administered daily for 9 days as Klucel suspension starting 24 hrs after tumor inoculation; format: organism-based; design: dose 100 mg/kg, route intraperitoneal; settings: in vivo; summary of the method: as §1
Mus musculus [7] = assay: Toxicity in female BDF1 mouse allografted with mouse L1210 cells assessed as animal survival at 50 mg/kg, ip administered daily for 9 days as Klucel suspension starting 24 hrs after tumor inoculation measured on fifth day; format: organism-based; design: dose 50 mg/kg, route intraperitoneal; settings: in vivo; summary of the method: as §3
L1210 [8] = assay: Antileukemic activity against mouse L1210 cells allografted in female BDF1 mouse assessed as change in body weight at 100 mg/kg, ip administered daily for 9 days as Klucel suspension starting 24 hrs after tumor inoculation; format: functional; settings: route intraperitoneal; summary of the method: as §2
P388 [9] = assay: Antitumor activity against mouse P388 cells allografted in female CDF1 mouse assessed as change in body weight at 100 mg/kg, ip administered daily for 9 days as Klucel suspension starting 24 hrs after tumor inoculation; format: functional; settings: route intraperitoneal
Summary of the method: (§4)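 Ascitic fluid carrying P388 cells was inoculated ip. Compound was given ip in nine daily doses, starting 24 h after inoculation, in Klucel (hydroxypropylcellulose) suspension or in saline with Tween-80. Body-weight difference (treated minus control) was recorded on day 5. Survival was scored as %T/C of median survival time, and 30-day survival counted as cure.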

P388 [10] = assay: Antitumor activity against mouse P388 cells allografted in female CDF1 mouse assessed as disease cures by measuring 30-days host survival at 200 mg/kg, ip administered daily for 9 days as Klucel suspension starting 24 hrs after tumor inoculation relative to control; format: functional; settings: route intraperitoneal
Summary of the method: (§5)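 P388 leukemia given as an ascitic fluid cell inoculum, ip, to mice of the strain and sex in each line. Nine daily ip doses were given in a Klucel (hydroxypropylcellulose) suspension, starting 24 h after inoculation. Read-out is median survival time as %T/C, with >125 taken as significant; a "cure" means 30-day survival.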

P388 [11] = assay: Antitumor activity against mouse P388 cells allografted in female CDF1 mouse assessed as change in body weight at 200 mg/kg, ip administered daily for 9 days as Klucel suspension starting 24 hrs after tumor inoculation; format: functional; settings: route intraperitoneal; summary of the method: as §4
L1210 [12] = assay: Antileukemic activity against mouse L1210 cells allografted in female BDF1 mouse assessed as host mean survival time at 200 mg/kg, ip administered daily for 9 days as Klucel suspension starting 24 hrs after tumor inoculation relative to control; format: functional; settings: route intraperitoneal
Summary of the method: (§6)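 L1210 leukemia given as an ascitic fluid cell inoculum, ip, to mice of the strain and sex in each line. Test material was given ip for nine daily doses starting 24 h after inoculation, in a Klucel (hydroxypropylcellulose) suspension. Read-out is mean survival time as %T/C versus controls, with >125 taken as significant.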

L1210 [13] = assay: Antileukemic activity against mouse L1210 cells allografted in female BDF1 mouse assessed as host mean survival time at 100 mg/kg, ip administered daily for 9 days as Klucel suspension starting 24 hrs after tumor inoculation relative to control; format: functional; settings: route intraperitoneal; summary of the method: as §6
P388 [14] = assay: Antitumor activity against mouse P388 cells allografted in female CDF1 mouse assessed as disease cures by measuring 30-days host survival at 100 mg/kg, ip administered daily for 9 days as Klucel suspension starting 24 hrs after tumor inoculation relative to control; format: functional; settings: route intraperitoneal; summary of the method: as §5
L1210 [15] = assay: Antileukemic activity against mouse L1210 cells allografted in female BDF1 mouse assessed as host mean survival time at 50 mg/kg, ip administered daily for 9 days as Klucel suspension starting 24 hrs after tumor inoculation relative to control; format: functional; settings: route intraperitoneal; summary of the method: as §6
P388 [16] = assay: Antitumor activity against mouse P388 cells allografted in female CDF1 mouse assessed as disease cures by measuring 30-days host survival at 50 mg/kg, ip administered daily for 9 days as Klucel suspension starting 24 hrs after tumor inoculation relative to control; format: functional; settings: route intraperitoneal; summary of the method: as §5
L1210 [17] = assay: Antileukemic activity against mouse L1210 cells allografted in female BDF1 mouse assessed as change in body weight at 50 mg/kg, ip administered daily for 9 days as Klucel suspension starting 24 hrs after tumor inoculation; format: functional; settings: route intraperitoneal; summary of the method: as §2
Mus musculus [18] = assay: Toxicity in female CDF1 mouse allografted with mouse P388 cells assessed as animal survival at 50 mg/kg, ip administered daily for 9 days as Klucel suspension starting 24 hrs after tumor inoculation; format: organism-based; design: dose 50 mg/kg, route intraperitoneal; settings: in vivo; summary of the method: as §1
P388 [19] = assay: Antitumor activity against mouse P388 cells allografted in female CDF1 mouse assessed as change in body weight at 50 mg/kg, ip administered daily for 9 days as Klucel suspension starting 24 hrs after tumor inoculation; format: functional; settings: route intraperitoneal; summary of the method: as §4

Compound	Activity (Mus musculus [1])	Activity (Mus musculus [2])	Activity (L1210 [3]) [g]	EC50 [4] [µg/mL]	Activity (Mus musculus [5])	Activity (Mus musculus [6])	Activity (Mus musculus [7])	Activity (L1210 [8]) [g]	Activity (P388 [9]) [g]	T/C (P388 [10]) [%]	Activity (P388 [11]) [g]	T/C (L1210 [12]) [%]	T/C (L1210 [13]) [%]	T/C (P388 [14]) [%]	T/C (L1210 [15]) [%]	T/C (P388 [16]) [%]	Activity (L1210 [17]) [g]	Activity (Mus musculus [18])	Activity (P388 [19]) [g]
CNC(=O)OCc1c(COC(=O)NC)c(-c2ccccc2)n2c1CCC2	Non-toxic	Non-toxic	-3.1	22 (≈ 61.6 µM)	Non-toxic	Non-toxic	Non-toxic	-1.5	-1.8	59	-3.5	110	104	124	104	124	-2.6	Non-toxic	-2.1
OCc1c(CO)c(C(F)(F)F)n2c1CCC2	Non-toxic		-2.8	25 (≈ 106 µM)	Toxic		Non-toxic	-1.1	0.6	108	1.1		104	104	107	104	-0.3	Non-toxic	2.1
